The nature of test [1]: Her2 expression decrease, cell viability multiplex – SKBR3 breast tumor cells, AlphaScreen, ATP viability, primary screen (AID 461;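 active = Her2 level under about 52% in both replicate screens, with viability over 70% of control, limit read from the data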;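 for Her2 level: lower value means less Her2 protein in the cells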;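 for viability: percent of carrier control wells set as 100% viability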). The following applies: SKBR3 Her2 protein level, 18-24 h, measured here: SKBR3 viability, ATP luminescence, at 10 µM. On the technique in general: Bead proximity is the source of the signal in Alpha formats.
In test [2] the target is Receptor tyrosine-protein kinase erbB-2 (Homo sapiens) (UniProt P04626). Described as above. The following applies: 18-24 h, at 10 µM, stronger effect = lower value.
A short description of test [3]: reduced viability of SK-BR-3 breast cancer cells – cell-based, 24 h, human, pilot screen (AID 572).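 Note: compound exposure lasted between 18 and 24 h rather than exactly 24 h; 100% = carrier-treated control wells.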 The following applies: SK-BR-3 viability, CellTiter-Glo luminescence, at 10 µM, stronger effect = lower value. For orientation: ATP-based viability assays read luminescence as a measure of living cells.
The nature of test [4]: HUVEC growth inhibition – cell-based, human, primary screen (AID 575;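 active = viability at or below 30% in both replicate assays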;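 note: 100% = median of untreated cell wells with 0.1% DMSO on each plate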). As to conditions: HUVEC proliferation, CellTiter-Glo luminescence, 72 h; at 10 µM; stronger effect = lower value. A digest of the protocol:
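System – primary HUVEC, no more than 12 passages · Medium – Low-serum (2% FBS) EBM, supplemented · Times – 72 h exposure, 37 °C, 5% CO2, 30 min RT equilibration · Measured by – luminescent ATP assay · Read-out – % viability relative to median vehicle-well signal on each plate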

The nature of test [5]: H69AR cell proliferation blockers – human, duplicate replicates, primary screen (AID 580;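 active = viability at or under a set limit in both replicates, limit being median viability minus 3 SD, cut at about 48% in these data, passing the limit was not always enough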;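 note: 100% = mean luminescence of untreated wells and 0% = no signal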). As to conditions: H69AR lung tumor cells viability, ATP luminescence, 72 h; at 10 µM; stronger effect = lower value.
Test [6] is described as follows: MRP1 drug-resistance reversers in H69AR cells – cell-based, doxorubicin co-treatment, pilot screen (AID 601;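 active = viability loss from added drug above about 55%, and viability with drug at most 40%, in both replicates, limit read from the data, passing the limit was not always enough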). As to conditions: CellTiter-Glo, 72 h, at 10 µM; for differential viability (reversal): stronger effect = higher value.
Test [7] can be described thus: yeast transport mutant growth inhibition pilot in 384-well plates, post-Golgi transport modulator project (AID 636; in the data active = inhibition above about 31%). As to conditions: absorbance 615 nm, about 18 h, stronger effect = higher value.
The nature of test [8]: growth suppression of yeast trafficking mutant, preliminary HTS, modulators of trafficking downstream of Golgi apparatus project, 1536-format plate, OD 615 nm (AID 637; in the data active = inhibition above about 30%). As to conditions: yeast transport mutant growth, absorbance 615 nm, 18 h; stronger effect = higher value.
The mark [9] stands for this setting: H69AR cells + 2 uM doxorubicin, measured here: viability with 2 uM doxorubicin, stronger effect = lower value.
Setting [10] is: H69AR cells, compound alone cytotoxicity.

Active and inactive are the calls of the source.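 Rule for the calls, unless noted: active = viability at or below 10% of carrier control in both of two separate runs; inconclusive = viability at or below 10% in only one of the two runs; inactive = the rest.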

In general, viability refers to a read-out of living cells in per cent, often relative to untreated cells. The inhibition is the drop in the measured response relative to a control, in per cent.

Receptor tyrosine-protein kinase erbB-2 (Homo sapiens), sequence (P04626 whole entry, looked up): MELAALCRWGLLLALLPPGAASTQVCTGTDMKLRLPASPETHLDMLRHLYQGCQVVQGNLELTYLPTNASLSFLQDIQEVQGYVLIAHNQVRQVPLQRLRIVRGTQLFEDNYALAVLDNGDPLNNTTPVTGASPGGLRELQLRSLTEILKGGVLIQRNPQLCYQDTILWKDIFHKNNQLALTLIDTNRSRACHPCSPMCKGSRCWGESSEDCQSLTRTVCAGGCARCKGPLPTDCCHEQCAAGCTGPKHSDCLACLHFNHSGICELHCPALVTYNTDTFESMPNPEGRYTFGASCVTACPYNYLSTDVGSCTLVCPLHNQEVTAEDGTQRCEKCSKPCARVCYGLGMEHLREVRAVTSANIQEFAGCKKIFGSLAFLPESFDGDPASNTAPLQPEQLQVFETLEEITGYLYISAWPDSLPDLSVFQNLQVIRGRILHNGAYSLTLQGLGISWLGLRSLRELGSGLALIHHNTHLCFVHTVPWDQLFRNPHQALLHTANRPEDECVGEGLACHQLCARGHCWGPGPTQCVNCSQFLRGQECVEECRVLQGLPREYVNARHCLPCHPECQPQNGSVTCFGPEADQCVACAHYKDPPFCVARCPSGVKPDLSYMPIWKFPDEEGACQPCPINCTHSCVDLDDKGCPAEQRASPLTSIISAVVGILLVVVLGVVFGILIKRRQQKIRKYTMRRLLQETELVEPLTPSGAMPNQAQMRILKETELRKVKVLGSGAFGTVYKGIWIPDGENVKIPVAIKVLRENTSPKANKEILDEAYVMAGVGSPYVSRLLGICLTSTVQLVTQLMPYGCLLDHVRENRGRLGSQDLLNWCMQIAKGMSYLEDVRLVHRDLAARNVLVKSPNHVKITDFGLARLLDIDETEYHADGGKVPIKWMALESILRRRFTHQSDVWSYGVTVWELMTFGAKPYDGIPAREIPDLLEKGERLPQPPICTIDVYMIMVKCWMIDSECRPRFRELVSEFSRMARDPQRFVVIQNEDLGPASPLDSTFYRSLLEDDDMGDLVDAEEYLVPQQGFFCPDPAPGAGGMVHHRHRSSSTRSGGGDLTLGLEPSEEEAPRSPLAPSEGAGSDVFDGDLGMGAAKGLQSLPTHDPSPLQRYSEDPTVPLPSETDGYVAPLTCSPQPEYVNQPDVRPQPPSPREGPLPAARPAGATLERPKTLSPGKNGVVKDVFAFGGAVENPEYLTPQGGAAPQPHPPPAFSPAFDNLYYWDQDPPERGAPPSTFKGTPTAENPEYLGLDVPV

In the case of `C/C(N)=C(/C#N)C(=O)COC(=O)COc1ccc(Cl)cc1`, the viability in test [1] was 93%; in test [3] it was 93% (inactive); in test [4] it was 98% (inactive); in test [5], 91.9% (inactive); in test [6] (setting [9]), 97.7%; in test [6] (setting [10]) it was 91.9%. Moreover, in test [2], the Her2 level is 100% (inactive). Besides, the differential viability (reversal) in test [6] (H69AR cells + 2 uM doxorubicin) is -5.87% (inactive). Besides, the inhibition is -7.07% (inactive) in test [7] and -5.08% (inactive) in test [8].
With `Cn1c(SCC(=O)O)nnc1C1CCCCC1`, the viability was 102% in test [1]; 102% (inactive) in test [3]; 99.7% (inactive) in test [4]; 92.7% (inactive) in test [5]; 93.9% in test [6] (setting [9]); 92.7% in test [6] (setting [10]). Besides, in test [2], the Her2 level is 110% (inactive). Further, the differential viability (reversal) in test [6] (H69AR cells + 2 uM doxorubicin) was -1.2% (inactive). Besides, the inhibition in test [7] was 0.27% (inactive); in test [8], 8.85% (inactive).
For `O=C(CSc1nccn1-c1cccc(Cl)c1)NC1CCCC1`, the viability is 95.5% in test [1]; 95.5% (inactive) in test [3]; 95.5% (inactive) in test [4]; 111% (inactive) in test [5]; 101% in test [6] (setting [9]); 111% in test [6] (setting [10]). Besides, the Her2 level in test [2] is 86% (inactive). Moreover, the differential viability (reversal) in test [6] (H69AR cells + 2 uM doxorubicin) is 10.3% (inactive). Besides, the inhibition is 0.91% (inactive) in test [7] and 14.1% (inactive) in test [8].
For `CCCCOCP(=O)(CCCC)COCCCC`, the viability in test [1] is 92.5%; in test [3], 92.5% (inactive); in test [4], 95.3% (inactive); in test [5], 94.1% (inactive); in test [6] (setting [9]), 88.8%; in test [6] (setting [10]) it was 94.1%. In test [2], the Her2 level is 91.5% (inactive). In addition, the differential viability (reversal) in test [6] (H69AR cells + 2 uM doxorubicin) is 5.32% (inactive). The inhibition in test [7] was -3.12% (inactive); in test [8] it was -0.98% (inactive).
Take `O=C(NCCC1=CCCCC1)C1CCN(S(=O)(=O)c2cccc3nsnc23)CC1`: the viability in test [1] was 104%; in test [3], 104% (inactive); in test [4] it was 58.5% (inactive); in test [5] it was 96.5% (inactive); in test [6] (setting [9]), 82.4%; in test [6] (setting [10]), 96.5%. Besides, the Her2 level in test [2] is 92.5% (inactive). Moreover, the differential viability (reversal) in test [6] (H69AR cells + 2 uM doxorubicin) is 14.2% (inactive). Besides, the results for the inhibition in test [7] and in test [8] were -5.33% (inactive) and 0.98% (inactive), respectively.
On to `O=S(=O)(Nc1ccn(-c2ccccc2)n1)c1ccc(Br)cc1`, for which the viability was 89% in test [1]; 89% (inactive) in test [3]; 85.7% (inactive) in test [4]; 87.5% (inactive) in test [5]; 93.7% in test [6] (setting [9]); 87.5% in test [6] (setting [10]). For the same compound, in test [2], the Her2 level is 86.5% (inactive). Besides, the differential viability (reversal) in test [6] (H69AR cells + 2 uM doxorubicin) was -6.15% (inactive). The inhibition in test [7] was -3.77% (inactive); in test [8], 0.16% (inactive).
For the compound `CCOC(=O)C(NC(C)=O)(Nc1ccc(S(=O)(=O)Nc2nccs2)cc1)C(F)(F)F` (stereo not given), the viability in test [1] was 120%; in test [3] it was 120% (inactive); in test [4] it was 102% (inactive); in test [5] it was 109% (inactive); in test [6] (setting [9]), 106%; in test [6] (setting [10]) it was 109%. Further, the Her2 level in test [2] is 106% (inactive). For the same compound, the differential viability (reversal) in test [6] (H69AR cells + 2 uM doxorubicin) is 3.07% (inactive). The inhibition in test [7] is 0.39% (inactive); in test [8] it was 8.57% (inactive).
On to `O=S(=O)(NCc1ccco1)c1cccc2cccnc12`, for which the viability was 105% in test [1]; 105% (inactive) in test [3]; 89.7% (inactive) in test [4]; 79% (inactive) in test [5]; 88.5% in test [6] (setting [9]); 79% in test [6] (setting [10]). Further, in test [2], the Her2 level is 93.5% (inactive). For the same compound, the differential viability (reversal) in test [6] (H69AR cells + 2 uM doxorubicin) is -9.52% (inactive). Moreover, the inhibition in test [7] was -1.18% (inactive); in test [8] it was -1.45% (inactive).
In the case of `CC1CCN(C(=O)CN2C(=O)C(C)(C)Oc3ccc(C(=O)NC4CCCC4)cc32)CC1`, the viability was 82% in test [1]; 82% (inactive) in test [3]; 83.1% (inactive) in test [4]; 93.4% (inactive) in test [5]; 88.9% in test [6] (setting [9]); 93.4% in test [6] (setting [10]). The Her2 level in test [2] is 104% (inactive). In addition, the differential viability (reversal) in test [6] (H69AR cells + 2 uM doxorubicin) is 4.5% (inactive). In addition, the inhibition in test [7] was -5% (inactive); in test [8], -7.05% (inactive).
As for `O=C(NC1CCCCC1)c1ccc(S(=O)(=O)N2CCCCC2)cc1`, the viability in test [1] was 80.5%; in test [3] it was 80.5% (inactive); in test [4], 86% (inactive); in test [5], 74.9% (inactive); in test [6] (setting [9]), 105%; in test [6] (setting [10]) it was 74.9%. Further, the Her2 level in test [2] was 108% (inactive). Further, the differential viability (reversal) in test [6] (H69AR cells + 2 uM doxorubicin) is -29.9% (inactive). The inhibition in test [7] was 4.29% (inactive); in test [8], -11.4% (inactive).
Regarding `Cc1ccc(-c2cc(C(=O)NCc3ccc4c(c3)OCO4)no2)cc1`, the viability was 96% in test [1]; 96% (inactive) in test [3]; 84.9% (inactive) in test [4]; 90.8% (inactive) in test [5]; 84.9% in test [6] (setting [9]); 90.8% in test [6] (setting [10]). Also, the Her2 level in test [2] is 77% (inactive). Also, the differential viability (reversal) in test [6] (H69AR cells + 2 uM doxorubicin) was 5.94% (inactive). For the same compound, the figures for the inhibition in test [7] and in test [8] were -7.43% (inactive) and -0.33% (inactive), respectively.
On to `c1cncc(-c2nnc(SCCSc3nnc(-c4cccnc4)o3)o2)c1`, for which the viability in test [1] was 99.5%; in test [3], 99.5% (inactive); in test [4], 98.7% (inactive); in test [5], 91.9% (inactive); in test [6] (setting [9]), 91.8%; in test [6] (setting [10]), 91.9%. Besides, in test [2], the Her2 level was 93% (inactive). The differential viability (reversal) in test [6] (H69AR cells + 2 uM doxorubicin) was 0.085% (inactive). Besides, the inhibition in test [7] was -5.68% (inactive); in test [8], -2.17% (inactive).
With `CCCn1c(C)cc(C(=O)COc2ncnc3sccc23)c1C`, the viability in test [1] is 89%; in test [3] it was 89% (inactive); in test [4] it was 74.1% (inactive); in test [5], 63.8% (inactive); in test [6] (setting [9]), 82.3%; in test [6] (setting [10]) it was 63.8%. Besides, in test [2], the Her2 level is 98.5% (inactive). Besides, in test [6] (H69AR cells + 2 uM doxorubicin), the differential viability (reversal) is -18.6% (inactive). Also, the results for the inhibition in test [7] and in test [8] were 1.3% (inactive) and -11.8% (inactive), respectively.
Regarding `CCOC(=O)c1ccc(NC(=O)CSc2n[nH]c(-c3ccncc3)n2)cc1`, the viability in test [1] is 87.5%; in test [3], 87.5% (inactive); in test [4], 80% (inactive); in test [5] it was 87.7% (inactive); in test [6] (setting [9]), 89.4%; in test [6] (setting [10]) it was 87.7%. The Her2 level in test [2] was 102% (inactive). Moreover, the differential viability (reversal) in test [6] (H69AR cells + 2 uM doxorubicin) was -1.68% (inactive). The figures for the inhibition in test [7] and in test [8] were -3.11% (inactive) and 1.27% (inactive), respectively.
